# Test results reported in the array DNA melting data of Ke et al. (doi:10.1101/2024.01.08.574731).
# What was measured:
# [1] = folding enthalpy; higher = less favourable; fluorescence melt of hairpins on a sequencing array, two-state fit; conditions: sodium 0.088 M
# How it was run: (§1)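 Bootstrapped two-state fits yielded melting temperature and folding enthalpy for library hairpins. Cy3 fluorescence, with annealed Cy3 and quencher oligos, was imaged on a sequenced MiSeq flow cell in 50 mM Na-HEPES pH 8.0, 25 mM NaCl in 2.5 °C steps up to 60 °C, and normalised to pre-quench Cy3 and to control constructs. Four replicates were combined by inverse variance, and fitted temperatures were raised by 9.35 °C to match UV melts.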
# [2] = melting temperature; fluorescence melt of hairpins on a sequencing array, two-state fit, raised by 9.35 °C to match UV melts; conditions: sodium 0.088 M
# How it was run: as §1
Sequence,folding enthalpy [1],Tm [2]
GGGCCGGGAAACCGGCTC (.(((((....))))).),-15.4 kcal/mol,66.8 °C
GCTGTACGAAAGTAAAGC (((.(((....))).))),-30.2 kcal/mol,49.6 °C
GGCGACGAAAGTCAGCC ((((((....))).))),-28.1 kcal/mol,65.6 °C
GCGGCCGCGAAAGCGCGC (((..(((....)))))),-11.6 kcal/mol,59.5 °C
GCCTAGGGAAACCTAGGC (((((((....))))))),-36.9 kcal/mol,67.5 °C
GCATATCGAAAGATTGC (((.(((....)))))),-25.9 kcal/mol,46.6 °C
GCCCTAGGAAACTAAGGC (((.(((....))).))),-21.1 kcal/mol,34 °C
GGCAGTCGAAAGACCGCC (((.(((....))).))),-35 kcal/mol,58 °C
GATGTGGCGAAAGCCATC (((..(((....)))))),-8.76 kcal/mol,38.5 °C
GCCGAAGCGAAAGCTGGC (((..(((....)))))),-31.6 kcal/mol,57.1 °C
GCCTAACGAAAGTTGGC (((.(((....)))))),-31.3 kcal/mol,53.7 °C
GTGGCCGAAAGGCCTCAC ((((((....)))..))),-7.49 kcal/mol,40.4 °C
GCTTGGCGAAAGCCTCGC ((..(((....)))..)),-17.4 kcal/mol,41.8 °C
GGAATGGAAACATTCC ((((((....)))))),-44.9 kcal/mol,53.1 °C
GTAGTCGAAAGACTATAC ((((((....)))..))),-13.2 kcal/mol,42 °C
GATCATTGTTATGATC ((((((....)))))),-37 kcal/mol,47.3 °C
GCACACGAAAGTGACTGC ((((((....)))..))),-17.9 kcal/mol,37.6 °C
GTCACCGAAAGGTATGAC ((((((....)))..))),-20.2 kcal/mol,40.1 °C
GCAGGAGGAAACTCTTGC (((.(((....))).))),-34.8 kcal/mol,46.7 °C
GAGAAGGGAAACCCTCTC ((((.((....)).)))),-22.8 kcal/mol,35.6 °C
GCGATGGATCGC ((((....)))),-22.8 kcal/mol,52.8 °C
GCCAACGGAAACATTGGC (((((.(....).))))),-31.9 kcal/mol,44.1 °C
CTAGGGAAACCTAG (((((....))))),-17.2 kcal/mol,39.4 °C

Sequence,folding enthalpy [1],Tm [2]
GCGGTACGAAAGTAACGC (((.(((....))).))),-38.8 kcal/mol,67.7 °C
GACGAACCGAAAGGTGTC (((..(((....)))))),-16.4 kcal/mol,43.1 °C
GTTTACGAAAGTAAAAC ((((((....))).))),-16.8 kcal/mol,38.4 °C
GAGAACGAAAGTTGGCTC ((((((....)))..))),-19.1 kcal/mol,30.6 °C
GGGCCCGAAAGGGTTCCC ((((((....)))..))),-15.2 kcal/mol,51.5 °C
GCCTTGCGAAAGCGTGGC (((..((....))..))),-22.8 kcal/mol,60.3 °C
GGACCGGCGAAAGCCTCC (((..(((....)))))),-10.2 kcal/mol,27.5 °C
GATCTAAACATAGATC ((((((....)))))),-26.9 kcal/mol,37 °C
GCGGGCGTCCGC ((((....)))),-23.6 kcal/mol,58.6 °C
GTATGAGGAAACTCGTAC (((.(((....))).))),-33.4 kcal/mol,44 °C
GTGCTAGAAATAGCAC ((((((....)))))),-40.3 kcal/mol,56.5 °C
GTGAAAGGAAACTTTCAC (((((((....))))))),-50.6 kcal/mol,54.1 °C
GATCCTCTGCAGGATC ((((((....)))))),-37 kcal/mol,50.7 °C
GGCCGCCGAAAGGCAGCC (((.(((....))).))),-25.5 kcal/mol,67.4 °C
GATCTTTCGCAAGATC ((((((....)))))),-32.4 kcal/mol,43.5 °C
GAGCTAGCGAAAGCTCTC (((..(((....)))))),-17 kcal/mol,45.3 °C
GGTTCCGAAAGGACTACC ((((((....)))..))),-15.3 kcal/mol,36.1 °C
GTCCTCGAAAGAGTTGAC ((((((....)))..))),-10.7 kcal/mol,31.2 °C
GAACTCGGAAACAAGTTC (((((.(....).))))),-22.7 kcal/mol,34 °C
GGGACGGGAAACCGTTCC ((.((((....)))).)),-35.2 kcal/mol,57.2 °C
GTAGTGGGAAACCATTAC (((.(((....))).))),-32 kcal/mol,38.1 °C
GCTCACACGAAAGTGAGC (((..(((....)))))),-32 kcal/mol,60.5 °C
GGAGTGACGAAAGTCTCC (((..(((....)))))),-18 kcal/mol,38.8 °C

Sequence,folding enthalpy [1],Tm [2]
GCGGTCGGAAACGACCAC (.(((((....))))).),-11.6 kcal/mol,48.4 °C
CGCGGAAGATTCCGCG ((((((....)))))),-38.7 kcal/mol,68.9 °C
GACTTTGGAAACAAGGTC (((.(((....))).))),-38.1 kcal/mol,41.8 °C
GCCTTCGGAAACGAGGGC (((.(((....))).))),-33.6 kcal/mol,56.7 °C
GATCATTGTGATGATC ((((((....)))))),-43.4 kcal/mol,51 °C
GGTGGAGAAATCCACC ((((((....)))))),-33.1 kcal/mol,59.8 °C
GCCGCGGGAAACCGCGAC (.(((((....))))).),-10.8 kcal/mol,59.7 °C
GTCCACCGAAAGGTCGAC (((.(((....))).))),-27.2 kcal/mol,44 °C
CTTACGAAAGTAAG (((((....))))),-19.3 kcal/mol,49.2 °C
GCACGGCGAAAGCTCTGC (((..((....))..))),-21.1 kcal/mol,37.4 °C
GTAGCCCGAAAGGGTTAC (((.(((....))).))),-25.4 kcal/mol,60.2 °C
GCACCGCGAAAGCTTTGC (((..((....))..))),-12 kcal/mol,36.2 °C
GGACTGGGAAACCAATCC (((.(((....))).))),-28 kcal/mol,36 °C
GATCTAAGTCTAGATC ((((((....)))))),-25.4 kcal/mol,37.7 °C
GGATACCGAAAGGTCTCC (((.(((....))).))),-25.3 kcal/mol,47.6 °C
TAGGGGAAACCCTA (((((....))))),-15.3 kcal/mol,40.2 °C
GCGTCCGAAAGGAACCGC ((((((....)))..))),-20.3 kcal/mol,48.5 °C
GCGCAGCGAAAGCTAAGC ((..(((....)))..)),-17.7 kcal/mol,58.4 °C
GATCACCTTTGTGATC ((((((....)))))),-42.4 kcal/mol,55 °C
GTCTTACGAAAGTATGAC (((.(((....))).))),-30.9 kcal/mol,48.3 °C
GCGCCAACGAAAGTTCGC (((..(((....)))))),-24.3 kcal/mol,43.5 °C
GAGCCCGAAAGGGGACTC ((((((....)))..))),-18.9 kcal/mol,47.8 °C
GCTTCAGCGAAAGCTAGC (((..(((....)))))),-9.89 kcal/mol,41.2 °C

Sequence,folding enthalpy [1],Tm [2]
GAGGCAGCGAAAGCTCTC (((..(((....)))))),-10.2 kcal/mol,31.8 °C
GCGGCGTACCGC ((((....)))),-17.2 kcal/mol,64.7 °C
GCATCGGGAAACCGACGC ((.((((....)))).)),-42.1 kcal/mol,50.4 °C
GATGGCGAAAGCCGTATC ((((((....)))..))),-6.56 kcal/mol,43.8 °C
GAACGCCGAAAGGCTTTC (((.(((....))).))),-17.9 kcal/mol,44.2 °C
GCATGTGGAAACACATGC (((((((....))))))),-37.1 kcal/mol,68.5 °C
GATCTCTTAGGAGATC ((((((....)))))),-38.1 kcal/mol,54.2 °C
GATCATTACAATGATC ((((((....)))))),-37.9 kcal/mol,49.7 °C
GCATGCGAAAGCAGGTGC ((((((....)))..))),-23.2 kcal/mol,51.1 °C
GCTGATGGAAACACCAGC ((((.((....)).)))),-30.8 kcal/mol,45.9 °C
GACTGGGGAAACTCAGTC (((((.(....).))))),-40.5 kcal/mol,49.9 °C
GTGAGAGGAAACTCTCGC (.(((((....))))).),-27.2 kcal/mol,51.2 °C
GATCAAGTCATTGATC ((((((....)))))),-41.8 kcal/mol,52.3 °C
GTACGCGAAAGCGCGTAC ((((((....)))..))),-25.7 kcal/mol,62.5 °C
GTAATCGAAAGATTTAC ((((((....))).))),-14.7 kcal/mol,33.3 °C
GGGGACGGAAACGTCTCC ((.((((....)))).)),-27.5 kcal/mol,57.2 °C
GCATGAGCGAAAGCTTGC (((..(((....)))))),-14.1 kcal/mol,45.6 °C
GATCGGCATGCCGATC ((((((....)))))),-44.7 kcal/mol,67.4 °C
GTTCACGAAAGTGAGAAC ((((((....)))..))),-11.2 kcal/mol,37.5 °C
GCATTAACGAAAGTTTGC (((..(((....)))))),-16 kcal/mol,33.6 °C
GGCAGCCCGAAAGGGGCC (((..(((....)))))),-13.3 kcal/mol,50.7 °C
GATCAGCCAGCTGATC ((((((....)))))),-40.1 kcal/mol,56.5 °C
CGTTTCGGAAACGAGACG (((.(((....))).))),-24.9 kcal/mol,49.1 °C
